The structures appear in SMILES notation. Values joined by “and” are separate entries in the source; they are usually repeats but may differ in a detail not shown here. Equal values may be shown once.

For assay [1], the target named is Muscarinic acetylcholine receptor. Put plainly: Antagonist activity against Muscarinic acetylcholine receptor of rat bladder. The format is functional. The gist of the method:
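Longitudinal bladder strip (2 mm wide, urethra to apex) in PSS at 37 °C, recorded isometrically, equilibrated 30 min. Carbachol dose-response curves run at 30-min intervals, with the second taken as control. After 30 min antagonist incubation, the curve was repeated.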

Assay [2] has the same target. In words: Antagonist activity against Muscarinic acetylcholine receptor of guinea pig ileum. The assay is classed as functional, tissue-based, Cavia porcellus.
The target is the same in assay [3]. Put plainly: Antagonist activity against Muscarinic acetylcholine receptor of guinea pig heart. The format is functional, Cavia porcellus.
Assay [4] has the same target. In words: Antagonist activity against Muscarinic acetylcholine receptor of guinea pig heart. The format is functional, Cavia porcellus.

`C[N+](C)(C)C[C@@H]1C[S@@+]([O-])C(C2CCCCC2)(C2CCCCC2)O1.[I-]` (racemic): the pA2 in assay [1] is 6.03; in assay [2], 6.24; in assay [3], 6.77 and 6.63.
Regarding `C[N+](C)(C)C[C@@H]1C[S@+]([O-])C(C2CCCCC2)(C2CCCCC2)O1.[I-]` (racemic), the pA2 in assay [1] is 5.99; in assay [2], 6.4; in assay [3] it was 6.27 and 6.06.
For `C[N+](C)(C)C[C@@H]1CSC(C2CCCCC2)(C2CCCCC2)O1.[I-]` (racemic), the pA2 in assay [1] was determined as 6.26; in assay [4] it was 6.12; in assay [2], 6.95; in assay [3] it was 6.38.
Consider `C[N+](C)(C)C[C@@H]1CSC(C2CCCCC2)(C2CCCCC2)O1.[I-]` (stereo in doubt; (+)-2), for which the pA2 in assay [1] is 6.28; in assay [2] it was 6.98; in assay [3] it was 6.37 and 6.42.
Consider `C[N+](C)(C)C[C@@H]1C[S@@+]([O-])C(C2CCCCC2)(C2CCCCC2)O1.[I-]` (stereo in doubt; (+)-4), for which the pA2 in assay [1] is 5.51; in assay [2] it was 5.81; in assay [3], 5.55 and 5.4.
With `C[N+](C)(C)C[C@@H]1C[S@+]([O-])C(C2CCCCC2)(C2CCCCC2)O1.[I-]` (stereo in doubt; (+)-6), the pA2 was 6.27 in assay [1]; 6.32 in assay [2]; 6.45 and 6.31 in assay [3].
Take `C[N+](C)(C)C[C@@H]1CSC(C2CCCCC2)(C2CCCCC2)O1.[I-]` (stereo in doubt; (-)-2): the pA2 in assay [1] was 6.34; in assay [2], 6.92; in assay [3], 6.02 and 6.05.
As to `C[N+](C)(C)C[C@@H]1C[S@@+]([O-])C(C2CCCCC2)(C2CCCCC2)O1.[I-]` (stereo in doubt; (-)-4), the pA2 is 6.36 in assay [1]; 6.69 in assay [2]; 6.79 and 6.65 in assay [3].
Consider `C[N+](C)(C)C[C@@H]1C[S@+]([O-])C(C2CCCCC2)(C2CCCCC2)O1.[I-]` (stereo in doubt; (-)-6), for which the pA2 in assay [1] is 5.48; in assay [2], 5.92; in assay [3], 5.61 and 5.59.

(Values after ChEMBL document CHEMBL1124301, “Enantioselectivity of muscarinic antagonists. 2,2-Dicyclohexyl-5-[(dimethylamino)methyl]-1,3-oxathiolane methiodides and related 3-oxides” (J Med Chem, 1988).)
